The record followed here is ChEMBL document CHEMBL1124184, “Dopamine autoreceptor agonists as potential antipsychotics. 1. (Aminoalkoxy)anilines” (J Med Chem, 1988).

Structures are written as SMILES. Active and inactive are the calls of the source. The calls are words filed in the database; no cut-off is given here.

In experiment [1] the test system is Rattus norvegicus. Description: Inhibition of accumulation of DOPA in rat striatum, after intraperitoneal administration. The experiment is classed as functional. Conditions: ip. The method in brief:
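Rats dosed ip 1 h before sacrifice; GBL (750 mg/kg ip) and NSD 1015 (100 mg/kg ip) given 30 and 25 min before sacrifice. Striatal DOPA measured by HPLC with electrochemical detection. ED50 is the dose giving half-maximal decrease in DOPA formation, from three to five dose levels with four to five rats per group.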

Experiment [2] deals with Rattus norvegicus. In words: Inhibition of locomotor activity in rats, after sc injection after dosing for a period of 30 min. The experiment is classed as functional. Particulars: 0.5 h.
Experiment [3] concerns Rattus norvegicus. In words: Inhibition of dopamine neuronal firing in the anesthetized rats after ip administration at a dose 2.5 mg/kg. It counts as functional. Particulars: route intraperitoneal. The method in brief:
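Zona compacta DA cells of substantia nigra recorded extracellularly in chloral-anesthetized rats, identified by waveform and firing pattern, with recording sites confirmed histologically. Drug given at 2.5 mg/kg ip via an indwelling catheter. Baseline was the mean rate over the 2 min before injection. Effect was the mean over the 1-min period of maximal inhibition.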

The subject of experiment [4] is Rattus norvegicus. Description: Reversal of 6-OHDA-induced depression in rats, after sc injection after dosing for a period of 30 min. It counts as functional. Conditions: 0.5 h. The method in brief:
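Rats pretreated at least one month earlier with 6-OHDA (200 μg icv) plus pargyline (50 mg/kg ip) and desmethylimipramine (25 mg/kg ip), giving about 90% brain DA depletion checked in representative animals. Test drug given sc; locomotor activity recorded for 30 min starting immediately after dosing.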

For experiment [5], the system named is Rattus norvegicus. In words: Inhibition of locomotor activity in rats after peroral administration of the compound. The experiment is classed as functional. Conditions: po.
Experiment [6] concerns Rattus norvegicus. Description: Reversal of reserpine induced depression in rats, after sc injection after dosing for a period of 30 min. The experiment is classed as functional. Particulars: 0.5 h. In short, it runs like this: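 Normal rats given reserpine 5 mg/kg 24 h before testing, then test drug sc. Locomotor activity recorded for 30 min starting immediately after dosing. Locomotor stimulation read as reversal of reserpine-induced depression.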

Experiment [7] concerns Monkey. In words: Effect on Inhibition of Sidman avoidance in squirrel monkeys when administered orally. It counts as functional. Conditions: in Saimiri, po. In short, it runs like this: (§1)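 Sidman avoidance in mature squirrel monkeys; oral dosing at three doses, four animals per dose; ED50 with SEM derived from the dose-response.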
Experiment [8] has as its system Monkey. In words: Effect on EPS liability in squirrel monkeys sensitized to haloperidol at 2.5 mg/kg; A=Active. It counts as functional, organism-based. Also on record: dose 2.5 mg/kg. Particulars: Cercopithecidae.
Experiment [9] deals with Monkey. Description: Effect on Inhibition of Sidman avoidance in squirrel monkeys was determined. The experiment is classed as functional. Conditions: in Saimiri. In short, it runs like this:
as §1

For orientation: ED50 means the dose that gives a 50% effect, or the effect in half of the subjects. As a reminder, the inhibition in vivo is the drop in the measured response relative to a control, in per cent. With `CCCN1CCC[C@H](c2cccc(O)c2)C1`, the 50% effective dose (ED50) in experiment [1] is 7.2 mg/kg; in [2], 8.8 mg/kg; in experiment [4], 0.6 mg/kg; in [5], more than 30 mg/kg. Further, the inhibition in vivo at 2.5 mg/kg in [3] was found to be 100%.

`CN(C)c1cccc(OCCCN2CCN(c3ccccc3)CC2)c1` came in with an inhibition in vivo at 2.5 mg/kg in experiment [3] of 21%. In experiment [5], it took a dose of 9.2 mg/kg to reach the 50% effect level (ED50).

As to `C1=C(c2ccccc2)CCN(CCCCc2c[nH]c3ccccc23)C1`, the ED50 in [1] is 2.2 mg/kg; in experiment [6], more than 30 mg/kg; in experiment [2] it was 0.64 mg/kg; in [4], 0.4 mg/kg; in experiment [5], 4.8 mg/kg. Testing at 2.5 mg/kg in experiment [3] gave an inhibition in vivo of 100%.

`Nc1cccc(OCCCN2CCN(c3ccccc3)CC2)c1`: the ED50 was 8.5 mg/kg in experiment [7]; 12 mg/kg in [1]; more than 30 mg/kg in experiment [6]; 1.8 mg/kg in experiment [2]; more than 30 mg/kg in experiment [4]; 10.3 mg/kg in experiment [5]. In addition, the inhibition in vivo at 2.5 mg/kg in experiment [3] is 85%.

Consider `Nc1cccc(OCCCN2CC=C(c3ccccc3)CC2)c1`, for which the ED50 in experiment [1] is 7 mg/kg; in experiment [6], more than 30 mg/kg; in [2], 0.35 mg/kg; in experiment [4] it was 0.13 mg/kg; in [5], 12.1 mg/kg. For the same compound, in [3], testing at 2.5 mg/kg gave an inhibition in vivo of 89%.

On to `Nc1cccc(OCCCN2CCN(c3ccccn3)CC2)c1`, for which the inhibition in vivo at 2.5 mg/kg in experiment [3] was 46%. Also, in experiment [5], the 50% effect level (ED50) was put at a dose of 9.2 mg/kg.

With `CCCN(CCCOc1cccc(N)c1)CCc1ccccc1`, in [3], the inhibition in vivo at 2.5 mg/kg turned out to be 8%. For the same compound, the ED50 in [5] is more than 30 mg/kg.

In the case of `CNc1cccc(OCCCN2CCN(c3ccccc3)CC2)c1`, in [3], 2.5 mg/kg produced 7% inhibition in vivo. The compound also registered an ED50 in experiment [5] of 9.4 mg/kg.

With `CN1CCc2cccc3c2[C@H]1Cc1ccc(O)c(O)c1-3` [APOMORPHINE], the ED50 in experiment [1] was 0.3 mg/kg; in experiment [6], 0.096 mg/kg; in experiment [2] it was 0.021 mg/kg; in experiment [4] it was 0.006 mg/kg; in [5], more than 30 mg/kg. Moreover, in [3], the inhibition in vivo at 2.5 mg/kg was 100%.

For `CSc1ccc2c(c1)N(CCC1CCCCN1C)c1ccccc1S2` (stereo not given) [THIORIDAZINE], the EPS result in experiment [8] is “Active”. Moreover, in experiment [9], the ED50 worked out at 3.9 mg/kg.
